Measurements from ChEMBL document CHEMBL2010644, “Evaluation and discovery of novel synthetic chalcone derivatives as anti-inflammatory agents” (J Med Chem, 2011).
Calls of active or inactive are those of the source. The rule behind the calls is not given here.

Key:
[1] = system: Peritoneal macrophage cell; assay: Antiinflammatory activity in ICR mouse primary peritoneal macrophages assessed as downregulation of high glucose-induced IL6 mRNA expression at 10 uM incubated for 2 hrs prior to high glucose-challenge measured after 3 hrs by RT-qPCR analysis; format: functional, cell-based
Outline: (§1)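 Peritoneal macrophages (1 × 10^6) pretreated with compound (10 μM) or DMSO for 2 h, then high glucose (25 mM) for 3 h. Low-glucose reference cells kept in RPMI-1640 with 5.5 mM glucose. TNF-α, IL-1β, IL-6 and IL-12 mRNA measured by RT-qPCR on whole-cell RNA. Mean ± SEM, three independent experiments run in duplicate.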

RAW264.7 [2] = assay: Antiinflammatory activity in mouse RAW264.7 cells assessed as inhibition of LPS-induced TNFalpha production at 10 uM incubated for 2 hrs prior to LPS-challenge measured after 22 hrs by ELISA; format: functional, cell-based
Outline: (§2)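 RAW264.7 cells grown in DMEM with 10% FBS at 37 °C, 5% CO2, plated at 1.2 × 10^6/plate overnight. Compound pretreatment 2 h (screen at 10 μM; dose-response at 2.5, 5.0, 10 μM), then LPS 0.5 μg/mL for 22 h. Medium TNF-α or IL-6 measured by ELISA, normalized to cell protein, expressed as % of LPS control; IC50 derived from dose series.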

[3] = system: Peritoneal macrophage cell; assay: Antiinflammatory activity in ICR mouse primary peritoneal macrophages assessed as downregulation of LPS-induced IL-1beta mRNA expression at 10 uM incubated for 2 hrs prior to LPS-challenge measured after 6 hrs by RT-qPCR analysis; format: functional, cell-based
Outline: (§3)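 Macrophages pretreated 2 h with compound at 10 μM or vehicle, then LPS 0.5 μg/mL for 6 h. mRNA of TNF-α, IL-6, COX-2, IL-1β and IL-12 quantified by RT-qPCR, normalized to β-actin mRNA and expressed as ratio to DMSO. Mean ± SD of four to seven independent experiments.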

[4] = system: Peritoneal macrophage cell; assay: Antiinflammatory activity in ICR mouse primary peritoneal macrophages assessed as downregulation of LPS-induced IL-6 mRNA expression at 10 uM incubated for 2 hrs prior to LPS-challenge measured after 6 hrs by RT-qPCR analysis; format: functional, cell-based; outline: as §3
[5] = system: Peritoneal macrophage cell; assay: Antiinflammatory activity in ICR mouse primary peritoneal macrophages assessed as downregulation of LPS-induced COX-2 mRNA expression at 10 uM incubated for 2 hrs prior to LPS-challenge measured after 6 hrs by RT-qPCR analysis; format: functional, cell-based; outline: as §3
RAW264.7 [6] = assay: Antiinflammatory activity in mouse RAW264.7 cells assessed as inhibition of LPS-induced IL6 production at 10 uM incubated for 2 hrs prior to LPS-challenge measured after 22 hrs by ELISA; format: functional, cell-based; outline: as §2
RAW264.7 [7] = assay: Antiinflammatory activity in mouse RAW264.7 cells assessed as inhibition of LPS-induced IL6 production incubated for 2 hrs prior to LPS-challenge measured after 22 hrs by ELISA; format: functional, cell-based; outline: as §2
[8] = system: Peritoneal macrophage cell; assay: Antiinflammatory activity in ICR mouse primary peritoneal macrophages assessed as downregulation of high glucose-induced IL12 mRNA expression at 10 uM incubated for 2 hrs prior to high glucose-challenge measured after 3 hrs by RT-qPCR analysis; format: functional, cell-based; outline: as §1
[9] = system: Peritoneal macrophage cell; assay: Antiinflammatory activity in ICR mouse primary peritoneal macrophages assessed as downregulation of LPS-induced TNF-alpha mRNA expression at 10 uM incubated for 2 hrs prior to LPS-challenge measured after 6 hrs by RT-qPCR analysis; format: functional, cell-based; outline: as §3
[10] = biological target: T1, MAP kinase p38 (Mus musculus) (UniProt P47811+O08911+Q9WUI1+Q9Z1B7); assay: Inhibition of LPS-induced p38 phosphorylation in ICR mouse primary peritoneal macrophages at 10 uM incubated for 2 hrs prior to LPS-challenge measured after 1 hr by Western blot analysis
Outline: (§4)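 Cells pretreated 2 h with DMSO or compound (10 μM in the single-concentration set; 2.5, 5.0, 10, 20 μM in the dose series), then LPS 0.5 μg/mL for 1 h. p-ERK, ERK, p-p38 and p38 detected by Western blot with actin loading control; optical density ratio reported. Mean ± SE, three independent experiments.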

[11] = system: Peritoneal macrophage cell; assay: Antiinflammatory activity in ICR mouse primary peritoneal macrophages assessed as downregulation of high glucose-induced IL1beta mRNA expression at 10 uM incubated for 2 hrs prior to high glucose-challenge measured after 3 hrs by RT-qPCR analysis; format: functional, cell-based; outline: as §1
RAW264.7 [12] = assay: Antiinflammatory activity in mouse RAW264.7 cells assessed as inhibition of LPS-induced TNFalpha production incubated for 2 hrs prior to LPS-challenge measured after 22 hrs by ELISA; format: functional, cell-based; outline: as §2
[13] = system: Peritoneal macrophage cell; assay: Antiinflammatory activity in ICR mouse primary peritoneal macrophages assessed as downregulation of LPS-induced IL-12 mRNA expression at 10 uM incubated for 2 hrs prior to LPS-challenge measured after 6 hrs by RT-qPCR analysis; format: functional, cell-based; outline: as §3
Mus musculus [14] = species on record: Mus musculus; assay: Inhibition of LPS-induced ERK phosphorylation in ICR mouse primary peritoneal macrophages at 10 uM incubated for 2 hrs prior to LPS-challenge measured after 1 hr by Western blot analysis; outline: as §4
[15] = system: Peritoneal macrophage cell; assay: Antiinflammatory activity in ICR mouse primary peritoneal macrophages assessed as downregulation of high glucose-induced TNFalpha mRNA expression at 10 uM incubated for 2 hrs prior to high glucose-challenge measured after 3 hrs by RT-qPCR analysis; format: functional, cell-based; outline: as §1
Mus musculus [16] = species on record: Mus musculus; assay: Inhibition of LPS-induced JNK phosphorylation in ICR mouse primary peritoneal macrophages incubated for 2 hrs prior to LPS-challenge measured after 30 mins by Western blot analysis
Outline: (§5)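 Peritoneal macrophages pretreated with DMSO or compound (2.5, 5, 10 or 20 μM) for 2 h, then LPS 0.5 μg/mL for 30 min. Western blot of 40 μg lysate on 10% SDS-PAGE for IκBα (actin loading control) and p-JNK (JNK control); optical density normalized as percent of control. Mean ± SEM, three independent experiments.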

[17] = biological target: T1, MAP kinase p38 (Mus musculus); assay: Inhibition of LPS-induced p38 phosphorylation in ICR mouse primary peritoneal macrophages incubated for 2 hrs prior to LPS-challenge measured after 1 hr by Western blot analysis; outline: as §4
[18] = biological target: T1, MAP kinase p38 (Mus musculus); assay: Inhibition of LPS-induced p38 phosphorylation in ICR mouse primary peritoneal macrophages at 20 uM incubated for 2 hrs prior to LPS-challenge measured after 1 hr by Western blot analysis; outline: as §4
Mus musculus [19] = species on record: Mus musculus; assay: Inhibition of JNK-induced IkappaBalpha degradation in LPS-stimulated ICR mouse primary peritoneal macrophages incubated for 2 hrs prior to LPS-challenge measured after 30 mins by Western blot analysis; outline: as §5
Mus musculus [20] = species on record: Mus musculus; assay: Inhibition of LPS-induced ERK phosphorylation in ICR mouse primary peritoneal macrophages at 20 uM incubated for 2 hrs prior to LPS-challenge measured after 1 hr by Western blot analysis; outline: as §4
Mus musculus [21] = assay: Toxicity in C57BL/6 mouse assessed as weight loss at 15 mg/kg, iv after 60 hrs; format: organism-based; set-up: dose 15 mg/kg, route intravenous; details: in vivo
Outline: (§6)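 Male B6 mice (18−22 g) given compound at 15 mg/kg iv (2 mg/mL in macrogol 15 hydroxystearate 5−10% ± MCT 0.5−2%, 200 μL). LPS 20 mg/kg iv followed 15 min later. Vehicle controls received 10% solubilizer/2% MCT. Body weight recorded every 12 h for 7 days; n = 10 per group.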

Mus musculus [22] = species on record: Mus musculus; assay: Inhibition of JNK-induced NfkappaB p65 subunit translocation from cytoplasm to nucleus in LPS-stimulated ICR mouse primary peritoneal macrophages at 10 uM incubated for 2 hrs prior to LPS-challenge measured after 1 hr by fluorescence microscopy
Outline: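 Macrophages pretreated with DMSO or 10 μM compound for 2 h, stimulated with LPS 0.5 μg/mL for 1 h. Stained with anti-p65 and Cy3-conjugated secondary antibody, nuclei with DAPI. Imaged at 200× by fluorescence microscopy with red/blue overlay. Five independent experiments.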

Mus musculus [23] = assay: Antiinflammatory activity against LPS-induced inflammation in C57BL/6 mouse assessed as survival at 15 mg/kg, iv administered 15 mins prior to LPS-challenge after 7 days relative to vehicle treated control; format: functional
Outline: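 Male B6 mice, 18−22 g, acclimatized ≥7 days. Compound at 2 mg/mL in macrogol 15 hydroxystearate solubilizer (5−10% final) with or without MCT (0.5−2% final), 200 μL iv at 15 mg/kg, 15 min before iv LPS 20 mg/kg. Vehicle controls got 10% solubilizer/2% MCT. Survival and body weight recorded every 12 h for 7 days; n = 10 per group.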

Mus musculus [24] = assay: Toxicity in C57BL/6 mouse assessed as weight loss at 15 mg/kg, iv up to 60 hrs; format: organism-based; set-up: dose 15 mg/kg, route intravenous; details: in vivo; outline: as §6
RAW264.7 [25] = assay: Antiinflammatory activity in mouse RAW264.7 cells assessed as inhibition of LPS-induced TNFalpha production at 10 uM incubated for 2 hrs prior to LPS-challenge measured after 22 hrs by ELISA relative to control; format: functional; outline: as §2
RAW264.7 [26] = assay: Antiinflammatory activity in mouse RAW264.7 cells assessed as inhibition of LPS-induced IL6 production at 10 uM incubated for 2 hrs prior to LPS-challenge measured after 22 hrs by ELISA relative to control; format: functional; outline: as §2
Mus musculus [27] = species on record: Mus musculus; assay: Inhibition of LPS-induced ERK phosphorylation in ICR mouse primary peritoneal macrophages incubated for 2 hrs prior to LPS-challenge measured after 1 hr by Western blot analysis; outline: as §4

Row | SMILES | Activity [1] | inhibition (RAW264.7 [2]) | Activity [3] | Activity [4] | Activity [5] | inhibition (RAW264.7 [6]) | IC50 (RAW264.7 [7]) [µM] | inhibition (RAW264.7 [7]) | Activity [8] | Activity [9] | inhibition [10] | Activity [11] | inhibition (RAW264.7 [12]) | Activity [13] | inhibition (Mus musculus [14]) | Activity [15] | IC50 (RAW264.7 [12]) [µM] | also measured
1 | COc1ccc(C(=O)/C=C/c2ccc(O)c(OC)c2)cc1 | Active | Active | Active | Active | Active | Active | > 10 | Dose-dependent effect | Active | Active | Active | Active | Dose-dependent effect | Active | Active | Active | – | –
2 | COc1ccc(C(=O)/C=C/c2c(F)cccc2F)cc1 | Active | – | Active | Active | inactive | – | 5.55 | Dose-dependent effect | Active | Active | Active | Active | Dose-dependent effect | Active | Active | Active | 8.42 | inhibition (Mus musculus [16]): Dose-dependent effect; inhibition [17]: Dose-dependent effect; inhibition [18]: Active; inhibition (Mus musculus [19]): Dose-dependent effect; inhibition (Mus musculus [20]): Active; Activity (Mus musculus [21]): Non-toxic; inhibition (Mus musculus [22]): Active; Activity (Mus musculus [23]): 80%; Activity (Mus musculus [24]): Toxic
3 | COc1ccc(/C=C/C(=O)c2ccc(OC)c(OC)c2)c(OC)c1 | Active | Active | Active | Active | Active | Active | 5.35 | Dose-dependent effect | Active | Active | Active | inactive | Dose-dependent effect | Active | Active | Active | 2.76 | –
4 | COc1cc(C(=O)/C=C/c2ccc(N(C)C)cc2)cc(OC)c1OC | inactive | Active | inactive | Active | inactive | Active | 6.88 | Dose-dependent effect | Active | Active | Active | Active | Dose-dependent effect | Active | Active | Active | 2.9 | inhibition at 10 µM (RAW264.7 [25]): 61.2%; inhibition at 10 µM (RAW264.7 [26]): 73.4%
5 | COc1ccc(C(=O)/C=C/c2cccc(OC)c2OC)cc1 | – | Active | – | – | – | Active | – | – | – | – | – | – | – | – | – | – | – | –
6 | COc1cc(/C=C/C(=O)CC(=O)/C=C/c2ccc(O)c(OC)c2)ccc1O | – | Active | – | – | – | Active | – | – | – | – | – | – | – | – | – | – | – | –
7 | COc1ccc(C(=O)/C=C/c2ccccc2Cl)cc1OC | – | Active | – | – | – | Active | – | – | – | – | – | – | – | – | – | – | – | –
8 | COc1ccc(/C=C/C(=O)c2cc(OC)c(OC)c(OC)c2)c(OC)c1 | – | Active | – | – | – | Active | – | – | – | – | – | – | – | – | – | – | – | –
9 | COc1ccc(C(=O)/C=C/c2ccccc2Cl)cc1 | Active | – | Active | Active | Active | – | 8.22 | Dose-dependent effect | Active | Active | Active | Active | Dose-dependent effect | Active | Active | Active | 7.32 | inhibition (Mus musculus [16]): Dose-dependent effect; inhibition [17]: Dose-dependent effect; inhibition [18]: Active; inhibition (Mus musculus [19]): Dose-dependent effect; inhibition (Mus musculus [20]): Active; Activity (Mus musculus [21]): Non-toxic; inhibition (Mus musculus [22]): Active; Activity (Mus musculus [23]): 70%; inhibition (Mus musculus [27]): Dose-dependent effect; Activity (Mus musculus [24]): Toxic
